The record followed here is ChEMBL document CHEMBL4732021, “Repurposing the HCV NS3-4A protease drug boceprevir as COVID-19 therapeutics” (RSC Med Chem, 2021).

The term Cmax denotes the maximum level reached in the sampled fluid or tissue. For orientation: IC50 means the concentration that inhibits the measured activity by half. The inhibition is how much of the control response was suppressed.

Activity calls are given as the source filed them. The rule behind the calls is not given here.

The subject of series [1] is Murine hepatitis virus. Kind of series: Antiviral activity against MHV-A59 infected in LR7 cells assessed as reduction in N protein production at 400 nM treated 2 hrs after post viral infection and measured after 6 hrs by Western blot analysis. Format: functional, organism-based. In outline: (§1)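 LR7 cells (1×10^5/well) infected with MHV A59 at MOI 1 for 1 h, washed, then held in DMEM with 2% FBS. Compound (4 nM–40 µM, tenfold steps) was added at 2 h p.i. and cells were harvested at 8 h p.i. Western blot probed for MHV N protein, normalized to GAPDH and expressed relative to the 0.1% DMSO control. Mock and 400 nM bafilomycin A1 served as controls. ≥3 independent experiments.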
In general terms: In western blotting, separated proteins are transferred to a membrane and probed.

The subject of series [2] is Murine hepatitis virus. Kind of series: Antiviral activity against MHV-A59 infected in LR7 cells assessed as reduction in number of infected cells at 400 nM treated 2 hrs after post viral infection and measured after 6 hrs by DAPI staining based immunofluorescence analysis. Format: functional, organism-based. The procedure, abridged:
(§2)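 MHV A59 infection of LR7 cells on coverslips at MOI 1. Compound (4 nM–40 µM, tenfold dilutions) was added 2 h p.i. and cells were fixed at 8 h p.i. with 4% paraformaldehyde. Cells were permeabilized with 0.2% Triton X-100 and stained with anti-nsp2/nsp3 antiserum, an Alexa-488 secondary and DAPI. nsp2/nsp3-positive cells were counted by confocal microscopy relative to the DMSO control. ≥3 independent experiments.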

The nature of series [3]: Cmax in human. Format: ADME.
Series [4] in a line: Inhibition of SARS-CoV-2 3CL protease expressed in Escherichia coli BL21 DE3 using 2-aminobenzoyl-SVTLQSG-Tyr(NO2)-R as substrate preincubated with substrate for 15 mins followed by compound addition and measured after 1 hr by FRET assay. Details: species or system Severe acute respiratory syndrome coronavirus 2.
Series [5] in a line: Cytotoxicity against African green monkey Vero E6 cells assessed as maximum non-toxic concentration after 6 hrs by MTT assay. It counts as cell-based. As to conditions: chlorocebus aethiops. In outline:
(§3)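 Vero E6 or LR7 cells seeded at 1×10^4/well were grown 24 h in DMEM with 10% FBS at 37 °C and 5% CO2. Serial drug dilutions (0–500 µM) were added for 6 h (legend) or 8 h (methods). Viability was normalized to the 0.1% DMSO control.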
(In general: Tetrazolium assays rely on reduction of a dye to a coloured formazan, in cell work by metabolically active cells.)

Series [6] can be described thus: Cytotoxicity against mouse LR7 cells assessed as maximum non-toxic concentration after 6 hrs by MTT assay. Format: cell-based. In outline:
as §3

Series [7] has as its system Murine hepatitis virus. Kind of series: Antiviral activity against MHV-A59 infected in LR7 cells assessed as reduction in N protein production at 40 uM treated 2 hrs after post viral infection and measured after 6 hrs by Western blot analysis relative to control. Format: functional. More on the design: scale not given: the % may be the effect or the level left. In outline: as §1

In series [8] the test system is Murine hepatitis virus. Briefly: Antiviral activity against MHV-A59 infected in LR7 cells assessed as reduction in number of infected cells at 40 uM treated 2 hrs after post viral infection and measured after 6 hrs by DAPI staining based immunofluorescence analysis relative to control. It counts as functional. Details: scale not given: the % may be the effect or the level left. The procedure, abridged:
as §2

Series [9] deals with Murine hepatitis virus. Briefly: Antiviral activity against MHV-A59 infected in LR7 cells assessed as reduction in N protein production at 4 nM treated 2 hrs post viral infection and measured after 6 hrs by Western blot analysis. It counts as functional. Details: scale not given: the % may be the effect or the level left. In outline: as §1
Series [10] relates to Murine hepatitis virus. Briefly: Antiviral activity against MHV-A59 infected in LR7 cells assessed as reduction in number of infected cells at 40 nM treated 2 hrs post viral infection and measured after 6 hrs by immunofluorescence analysis. Format: functional. Details: scale not given: the % may be the effect or the level left. The procedure, abridged: as §2
Series [11] concerns Murine hepatitis virus. Briefly: Antiviral activity against MHV-A59 infected in […] cells assessed as reduction in viral gene expression at 100 uM treated 2 hrs post viral infection and measured after 6 hrs by RT-PCR analysis. Format: functional, organism-based.
Series [12] concerns Murine hepatitis virus. Briefly: Antiviral activity against MHV-A59 infected in Vero E6 cells assessed as reduction in viral gene expression at 10 uM treated 2 hrs post viral infection and measured after 6 hrs by RT-PCR analysis. Format: functional. Details: scale not given: the % may be the effect or the level left.
In series [13] the test system is Murine hepatitis virus. Kind of series: Antiviral activity against MHV-A59 infected in LR7 cells assessed as reduction in N protein production measured after 6 hrs by Western blot analysis relative to control. It counts as functional, organism-based. The conditions noted are these: dose 0.004-40 µM. The procedure, abridged: as §1
The test system of series [14] is Severe acute respiratory syndrome coronavirus 2. Briefly: Inhibition of SARS-CoV-2 3CL protease expressed in Escherichia coli BL21 DE3 at 200 uM using 2-aminobenzoyl-SVTLQSG-Tyr(NO2)-R as substrate preincubated with substrate for 15 mins followed by compound addition and measured after 1 hr by FRET assay relative to control.

As for `CO/C1=C\C(C)=C\[C@@H](C)[C@@H](O)[C@@H](C)C/C(C)=C/C=C/[C@H](OC)[C@@H]([C@@H](C)[C@@H](O)[C@H](C)[C@@]2(O)C[C@@H](O)[C@H](C)[C@@H](C(C)C)O2)OC1=O`, the result with Murine hepatitis virus [1] and in the series with Murine hepatitis virus [2] was Active.

Molecule `CC(C)(C)NC(=O)N[C@H](C(=O)N1C[C@H]2[C@@H]([C@H]1C(=O)NC(CC1CCC1)C(=O)C(N)=O)C2(C)C)C(C)(C)C` (some centres undefined) [BOCEPREVIR] yielded a Cmax in [3] of 1720 ng/mL. Besides, in [4], half-maximal inhibition (IC50) required 1.59 µM. The MNTC at 6 h in series [5] and in series [6] was 72.5 µM throughout. Moreover, the Activity in the series on Murine hepatitis virus [7] was 90%; in the series on Murine hepatitis virus [8], 75%; in the series with Murine hepatitis virus [9], 40%; in the series with Murine hepatitis virus [10], 25%; in the series with Murine hepatitis virus [12], 50%; in the series with Murine hepatitis virus [13] it was “Dose-dependent effect”. Further, the outcome in the series on Murine hepatitis virus [11] was Active.

`CCC[C@H](NC(=O)[C@@H]1[C@H]2CCC[C@H]2CN1C(=O)[C@@H](NC(=O)[C@@H](NC(=O)c1cnccn1)C1CCCCC1)C(C)(C)C)C(=O)C(=O)NC1CC1` [TELAPREVIR] gave an IC50 in series [4] of 55.7 µM. In addition, the inhibition in series [14] was 100%. The MNTC at 6 h in series [5] and in series [6] was 72.5 µM in each case. In addition, the result with Murine hepatitis virus [7] and in the series with Murine hepatitis virus [8] was inactive.
